The test system of experiment [1] is Human immunodeficiency virus 1. Put plainly: Selectivity for wild type HIV1 virus over HIV1 K103N mutant. It counts as functional.
Experiment [2] relates to Human immunodeficiency virus 1. Put plainly: Selectivity for wild type HIV1 virus over HIV1 Y181C mutant. It counts as functional.
The test system of experiment [3] is Human immunodeficiency virus 1. The experiment is described as follows: Selectivity for wild type HIV1 virus over HIV1 L100I mutant. In kind it is functional.
The test system of experiment [4] is Human immunodeficiency virus 1. Put plainly: Selectivity for wild type HIV1 virus over HIV1 K103N/L100I mutant. In kind it is functional.
Experiment [5] relates to Human immunodeficiency virus 1. Put plainly: Antiviral activity against wild type HIV1 virus. In kind it is functional, organism-based. Put shortly:
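HEK 293T cells grown in DMEM with 10% FBS and Pen/Strep/Glutamine. Seeded at 700 cells/well, cultured 24 h at 37 °C under 5% CO₂. Serially diluted compound in DMSO added, then 1 h at 37 °C. HIV reporter virus added at MOI about 1.0, cells cultured a further 48 h at 37 °C. Luciferase read-out with Bright-Glo reagent.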

A further experiment concerns HEK293. The experiment is described as follows: Cytotoxicity against HEK293T cells. It counts as functional. Conditions: Homo sapiens. Put shortly:
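293T cells seeded at 700 cells/well and cultured 24 h at 37 °C under 5% CO₂. Serially diluted compound in DMSO added to uninfected cells, then a further 48 h at 37 °C. Viability read by fluorescence after Alamar Blue (diluted 1:1 in DMEM) and 4 h at room temperature.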

Experiment [6] has as its system Human immunodeficiency virus 1. The experiment is described as follows: Antiviral activity against HIV1 K103N mutant. In kind it is functional, organism-based. Put shortly:
(§1)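 HEK 293T cells grown in DMEM with 10% FBS and Pen/Strep/Glutamine. Cells seeded at 700 cells/well and cultured 24 h at 37 °C under 5% CO₂. Compounds serially diluted in DMSO were added and incubated 1 h at 37 °C. Cells were then infected with HIV reporter virus at MOI ~1.0 and cultured a further 48 h at 37 °C. Read-out was luciferase activity (Bright-Glo).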

The test system of experiment [7] is Human immunodeficiency virus 1. The experiment is described as follows: Antiviral activity against HIV1 Y181C mutant. It counts as functional, organism-based. Put shortly:
as §1

Experiment [8] concerns Human immunodeficiency virus 1. Put plainly: Antiviral activity against HIV1 L100I mutant. It counts as functional, organism-based. The essentials:
as §1

Experiment [9] deals with Human immunodeficiency virus 1. Put plainly: Antiviral activity against HIV1 K103N/L100I mutant. In kind it is functional, organism-based. Put shortly: as §1
The target of experiment [10] is Human immunodeficiency virus type 1 reverse transcriptase (Human immunodeficiency virus 1, UniProt Q72547). The experiment is described as follows: Inhibition of HIV1 reverse transcriptase.

This note sets out measurements from ChEMBL document CHEMBL1138087, “Synthesis and evaluation of N-aryl pyrrolidinones as novel anti-HIV-1 agents. Part 1” (Bioorg Med Chem Lett, 2006).

Broadly, the EC50 is the concentration giving half of the maximal effect. Broadly, the CC50 is the concentration at which the toxic effect on the cells reaches its halfway point. Low readings indicate harm at low concentration, high ones better tolerance by the cells. A word on the IC50: it is the concentration that inhibits the measured activity by half. Low readings indicate inhibition by little substance, high ones a need for much substance.

Structures are written as SMILES.

`COc1cccc(S(=O)(=O)Nc2cccc(N3C[C@@H](c4ccc(OC)c(OC5CCCC5)c4)CC3=O)c2)c1`: the Selectivity ratio in experiment [1] worked out at 26; in experiment [2] it was 40; in [3], 1.3; in experiment [4], 3. For the same compound, the EC50 in experiment [5] amounted to 25 nM; in [6], 656 nM; in [7], 990 nM; in experiment [8] it was 33 nM; in experiment [9], 76 nM. In addition, the CC50 in the experiment on HEK293 is greater than 10000 nM.

The compound `COc1ccc([C@H]2CC(=O)N(c3cccc(N)c3)C2)cc1OC1CCCC1` yielded an IC50 in [10] of 2000 nM. For the same compound, in [5], a half-maximal response (EC50) required 125 nM. Also, in the experiment on HEK293, the half-maximal cytotoxic concentration (CC50) is greater than 10000 nM.

For the compound `Cc1ccnc2c1NC(=O)c1cccnc1N2C1CC1` [NEVIRAPINE], the Selectivity ratio in experiment [1] was 101; in experiment [2], greater than 200; in [3], 3.2; in experiment [4] it was 88. Moreover, the EC50 is 50 nM in [5]; 5050 nM in [6]; greater than 10000 nM in [7]; 164 nM in [8]; 4390 nM in experiment [9]. Besides, the CC50 in the experiment with HEK293 was greater than 10000 nM.
